What was measured:
SK-MEL-2 = assay: Growth inhibition of human SK-MEL-2 cells assessed as cell growth at 1 M after 48 hrs by sulforhodamine B assay; type: functional; parameters: scale not given: the % may be the effect or the level left
Summary of the method: (§1)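 NCI 60-cell panel screen, single dose (1.0 M as printed). Cells grown in RPMI 1640 with 5% fetal bovine serum and 2 mM L-glutamine, seeded at 5000–40,000 cells/well, preincubated 24 h at 37 °C in 5% CO2 at 100% humidity, then exposed to compound for 48 h. Sulforhodamine B staining read-out. Result given as growth percent: 100 = no inhibition, 0 = no net growth, negative = lethality.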

OVCAR-3 = assay: Growth inhibition of human OVCAR3 cells assessed as cell growth at 1 M after 48 hrs by sulforhodamine B assay; type: functional; parameters: scale not given: the % may be the effect or the level left
Summary of the method: (§2)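 NCI 60-cell screen at a single high dose. Cells are grown in RPMI 1640 with 5% FBS and 2 mM L-glutamine, then plated at 5000–40,000 cells/well and held 24 h at 37 °C in 5% CO2 at 100% humidity. Drug is then added and plates are incubated another 48 h, with SRB staining as read-out. Results are given as growth percent (100 = no inhibition, 0 = no net growth, negative = lethality).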

PC-3 = assay: Growth inhibition of human PC3 cells assessed as cell growth at 1 M after 48 hrs by sulforhodamine B assay; type: functional; parameters: scale not given: the % may be the effect or the level left; summary of the method: as §2
T47D = assay: Growth inhibition of human T47D cells assessed as cell growth at 1 M after 48 hrs by sulforhodamine B assay; type: functional; parameters: scale not given: the % may be the effect or the level left; summary of the method: as §1
UACC-257 = assay: Growth inhibition of human UACC257 cells assessed as cell growth at 1 M after 48 hrs by sulforhodamine B assay; type: functional; parameters: scale not given: the % may be the effect or the level left; summary of the method: as §1
KM12 = assay: Growth inhibition of human KM12 cells assessed as cell growth at 1 M after 48 hrs by sulforhodamine B assay; type: functional; parameters: scale not given: the % may be the effect or the level left; summary of the method: as §2
[1] = system: Syncephalastrum racemosum; assay: Antimicrobial activity against Syncephalastrum racemosum at 1 to 5 ug/ml by agar well diffusion method; type: functional
Summary of the method: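 Agar well diffusion against bacteria and fungi. Inhibition zone is scored beyond the control: ++ 0.6–1.0 cm, + 0.1–0.5 cm, 0 no inhibition.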

NCI/ADR-RES = assay: Growth inhibition of human NCI/ADR-RES cells assessed as cell growth at 1 M after 48 hrs by sulforhodamine B assay; type: functional; parameters: scale not given: the % may be the effect or the level left; summary of the method: as §2
A549 = assay: Growth inhibition of human A549 cells assessed as cell growth at 1 M after 48 hrs by sulforhodamine B assay; type: functional; parameters: scale not given: the % may be the effect or the level left; summary of the method: as §2
SR = assay: Growth inhibition of human SR cells assessed as cell growth at 1 M after 48 hrs by sulforhodamine B assay; type: functional; parameters: scale not given: the % may be the effect or the level left; summary of the method: as §1
CCRF-CEM = assay: Growth inhibition of human CCRF-CEM cells assessed as cell growth at 1 M after 48 hrs by sulforhodamine B assay; type: functional; parameters: scale not given: the % may be the effect or the level left; summary of the method: as §2
K562 = assay: Growth inhibition of human K562 cells assessed as cell growth at 1 M after 48 hrs by sulforhodamine B assay; type: functional; parameters: scale not given: the % may be the effect or the level left; summary of the method: as §2
CAKI-1 = assay: Growth inhibition of human Caki1 cells assessed as cell growth at 1 M after 48 hrs by sulforhodamine B assay; type: functional; parameters: scale not given: the % may be the effect or the level left; summary of the method: as §2
HOP-62 = assay: Growth inhibition of human HOP62 cells assessed as cell growth at 1 M after 48 hrs by sulforhodamine B assay; type: functional; parameters: scale not given: the % may be the effect or the level left; summary of the method: as §2
[2] = Growth inhibition of human Hs 578T cells assessed as cell growth at 1 M after 48 hrs by sulforhodamine B assay; type: functional; parameters: scale not given: the % may be the effect or the level left; summary of the method: as §2
SF-295 = assay: Growth inhibition of human SF295 cells assessed as cell growth at 1 M after 48 hrs by sulforhodamine B assay; type: functional; parameters: scale not given: the % may be the effect or the level left; summary of the method: as §1
ACHN = assay: Growth inhibition of human ACHN cells assessed as cell growth at 1 M after 48 hrs by sulforhodamine B assay; type: functional; parameters: scale not given: the % may be the effect or the level left; summary of the method: as §2
OVCAR-8 = assay: Growth inhibition of human OVCAR8 cells assessed as cell growth at 1 M after 48 hrs by sulforhodamine B assay; type: functional; parameters: scale not given: the % may be the effect or the level left; summary of the method: as §2
IGROV-1 = assay: Growth inhibition of human IGROV1 cells assessed as cell growth at 1 M after 48 hrs by sulforhodamine B assay; type: functional; parameters: scale not given: the % may be the effect or the level left; summary of the method: as §2
Rattus norvegicus = organism: Rattus norvegicus; assay: Acute toxicity in albino rat; type: organism-based; details: in vivo
Summary of the method: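 Male albino rats received injections of increasing doses. LD50 and LD90, the doses killing 50% and 90% of the animals, were calculated by the Austen and Brocklehurst method.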

OVCAR-4 = assay: Growth inhibition of human OVCAR4 cells assessed as cell growth at 1 M after 48 hrs by sulforhodamine B assay; type: functional; parameters: scale not given: the % may be the effect or the level left; summary of the method: as §2
SK-MEL-5 = assay: Growth inhibition of human SK-MEL-5 cells assessed as cell growth at 1 M after 48 hrs by sulforhodamine B assay; type: functional; parameters: scale not given: the % may be the effect or the level left; summary of the method: as §1
NCI-H23 = assay: Growth inhibition of human NCI-H23 cells assessed as cell growth at 1 M after 48 hrs by sulforhodamine B assay; type: functional; parameters: scale not given: the % may be the effect or the level left; summary of the method: as §2
HL-60(TB) = assay: Growth inhibition of human HL-60(TB) cells assessed as cell growth at 1 M after 48 hrs by sulforhodamine B assay; type: functional; parameters: scale not given: the % may be the effect or the level left
Summary of the method: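 NCI 60-cell panel, single-dose screen. Cells grown in RPMI 1640 with 5% fetal bovine serum and 2 mM L-glutamine, seeded at 5000–40,000 cells/well and preincubated 24 h at 37 °C in 5% CO2 before drug. Exposure 48 h, then sulforhodamine B staining. Read-out is growth percent: 100 = no inhibition, 0 = no net growth, negative = lethality.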

SW-620 = assay: Growth inhibition of human SW620 cells assessed as cell growth at 1 M after 48 hrs by sulforhodamine B assay; type: functional; parameters: scale not given: the % may be the effect or the level left; summary of the method: as §1
[3] = Growth inhibition of human […] cells assessed as cell growth at 1 M after 48 hrs by sulforhodamine B assay; type: functional; parameters: scale not given: the % may be the effect or the level left; summary of the method: as §2
LOX IMVI = assay: Growth inhibition of human LOXIMVI cells assessed as cell growth at 1 M after 48 hrs by sulforhodamine B assay; type: functional; parameters: scale not given: the % may be the effect or the level left; summary of the method: as §2
COLO 205 = assay: Growth inhibition of human COLO205 cells assessed as cell growth at 1 M after 48 hrs by sulforhodamine B assay; type: functional; parameters: scale not given: the % may be the effect or the level left; summary of the method: as §2
HCC 2998 = assay: Growth inhibition of human HCC2998 cells assessed as cell growth at 1 M after 48 hrs by sulforhodamine B assay; type: functional; parameters: scale not given: the % may be the effect or the level left; summary of the method: as §2
EKVX = assay: Growth inhibition of human EKVX cells assessed as cell growth at 1 M after 48 hrs by sulforhodamine B assay; type: functional; parameters: scale not given: the % may be the effect or the level left; summary of the method: as §2
OVCAR-5 = assay: Growth inhibition of human OVCAR5 cells assessed as cell growth at 1 M after 48 hrs by sulforhodamine B assay; type: functional; parameters: scale not given: the % may be the effect or the level left; summary of the method: as §2
UO-31 = assay: Growth inhibition of human UO31 cells assessed as cell growth at 1 M after 48 hrs by sulforhodamine B assay; type: functional; parameters: scale not given: the % may be the effect or the level left; summary of the method: as §1
MDA-MB-468 = assay: Growth inhibition of human MDA-MB-468 cells assessed as cell growth at 1 M after 48 hrs by sulforhodamine B assay; type: functional; parameters: scale not given: the % may be the effect or the level left; summary of the method: as §2
NCI-H522 = assay: Growth inhibition of human NCI-H522 cells assessed as cell growth at 1 M after 48 hrs by sulforhodamine B assay; type: functional; parameters: scale not given: the % may be the effect or the level left; summary of the method: as §2

SMILES | Activity (SK-MEL-2) [%] | Activity (OVCAR-3) [%] | Activity (PC-3) [%] | Activity (T47D) [%] | Activity (KM12) [%] | diameter of the inhibition zone (DIZ) [1] [cm] | Activity (NCI/ADR-RES) [%] | Activity (A549) [%] | Activity (K562) [%] | Activity (CAKI-1) [%] | Activity (HOP-62) [%] | Activity [2] [%] | Activity (SF-295) [%] | Activity (ACHN) [%] | Activity (OVCAR-8) [%] | Activity (IGROV-1) [%] | LD50 (Rattus norvegicus) [mg/kg] | LD90 (Rattus norvegicus) [mg/kg] | Activity (OVCAR-4) [%] | Activity (SK-MEL-5) [%] | other results
Cc1ccc(N/N=C(\C(=O)c2ccc(Cl)cc2)c2nc(C)cc(=O)[nH]2)cc1 | 95.33 | 95.76 | 95.01 | 88.32 | 114.61 | 0 | 102.57 | 100.03 | 91.74 | 112.71 | 94.24 | 99.88 | 90.05 | 99.08 | 100.7 | 7.59 | 2.663 | 4.35687 | 116.35 | 82.48 | Activity (UACC-257): 104.52%; Activity (SR): 84.35%; Activity (CCRF-CEM): -15.08%; Activity (NCI-H23): 111.33%; Activity (HL-60(TB)): 108.59%; Activity (SW-620): 93.7%; Activity [3]: 85.08%; Activity (LOX IMVI): 92.62%; Activity (COLO 205): 116.23%; Activity (HCC 2998): 115.84%; Activity (EKVX): 91.46%; Activity (OVCAR-5): 121.85%
Cc1cc(=O)[nH]c(/C(=N/Nc2ccccc2)C(=O)c2ccc(Cl)cc2)n1 | 102.42 | 97.53 | 92.58 | 77.02 | 101.95 | 0 | 105.88 | 92.54 | 52.73 | 103.86 | 104.07 | 83.59 | 75.72 | 110.63 | 92.85 | 17.65 | 2.11122 | 3.24592 | 110.81 | 92.44 | Activity (CCRF-CEM): 66.03%; Activity (UO-31): 116.06%; Activity (NCI-H23): 105.18%; Activity (HL-60(TB)): 50.74%; Activity (SW-620): 94.56%; Activity [3]: 96.57%; Activity (LOX IMVI): 98.95%; Activity (COLO 205): 105.71%; Activity (HCC 2998): 109.1%; Activity (EKVX): 103.39%; Activity (OVCAR-5): 117.08%
CC(=O)c1ccc(N/N=C(\C(=O)c2ccc(Cl)cc2)c2nc(C)cc(=O)[nH]2)cc1 | 99.06 | 104.16 | 90.5 | 75.56 | 100.14 | 0 | 93.99 | 94.61 | 87.61 | 95 | 116.72 | 90.12 | 95.38 | 90.63 | 92.95 | 94.2 | 1.87034 | 2.25087 | 99.2 | 88.4 | Activity (UACC-257): 99.94%; Activity (SR): 62.16%; Activity (MDA-MB-468): 94.65%; Activity (UO-31): 75.87%; Activity (NCI-H23): 86.1%; Activity (HL-60(TB)): 115.14%; Activity (SW-620): 98.45%; Activity [3]: 91.91%; Activity (LOX IMVI): 90.57%; Activity (COLO 205): 121.73%; Activity (HCC 2998): 111.21%; Activity (EKVX): 105.04%; Activity (OVCAR-5): 91.69%; Activity (NCI-H522): 84.76%

From ChEMBL document CHEMBL1629486, “Antimicrobial, antitumor and 5α-reductase inhibitor activities of some hydrazonoyl substituted pyrimidinones” (Eur J Med Chem, 2010)
